Measured values taken from ChEMBL document CHEMBL1126042, “Reversible inhibitors of the gastric (H+/K+)-ATPase. 2. 1-Arylpyrrolo[3,2-c]quinolines: effect of the 4-substituent” (J Med Chem, 1992).

Columns and labels:
[1] = molecular target: T1, Potassium-transporting ATPase (Rattus norvegicus, UniProt P09626); assay: Inhibition of rat isolated gastric (H(+)/K(+))-ATPase.; assay type: tissue-based, Stomach
Procedure, shortened: (§1)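 (H+/K+)-ATPase activity measured in lyophilized gastric vesicles; compounds dissolved in DMSO, then diluted into pH 7.0 buffer. IC50 given as mean ± range (n = 2) or as a single observed value (n = 1).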

Rattus norvegicus [2] = assay: Percentage inhibition of rat gastric secretion following 10 uM/Kg i.v.
[3] = molecular target: T1, Potassium-transporting ATPase; assay: The compound was evaluated for the inhibition of gastric H+/K+ ATPase; assay type: tissue-based, Stomach; procedure, shortened: as §1
Rattus norvegicus [4] = assay: The compound was evaluated for the percentage inhibition of rat gastric secretion at a dose of 10 umol/kg on intravenous administration; assay type: functional; conditions: Stomach
Rattus norvegicus [5] = assay: The compound was evaluated for the percentage inhibition of rat gastric secretion at a dose of 10 umol/kg on intravenous administration; d = Compound was too insoluble for intravenous administration; assay type: functional, organism-based; conditions: Stomach
Canis familiaris [6] = assay: The compound was evaluated for the gastric antisecretory activity in the Heidenhain pouch dog for a dose of 1 umol/kg on intravenous administration.; assay type: functional; conditions: Canis lupus familiaris, Stomach
Procedure, shortened: (§2)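 Conscious Heidenhain pouch dogs dosed intravenously; inhibition of gastric acid secretion measured.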

Rattus norvegicus [7] = assay: The compound was evaluated for the gastric antisecretory activity in the lumen-perfused rat on intravenous administration; assay type: functional; conditions: Stomach
[8] = molecular target: T2, Potassium-transporting ATPase (Rattus norvegicus) (UniProt P09626+P18598); assay: The compound was evaluated for the inhibition of gastric H+/K+ ATPase at 10 uM; assay type: tissue-based; conditions: Stomach
[9] = molecular target: T2, Potassium-transporting ATPase (Rattus norvegicus); assay: The compound was evaluated for the inhibition of gastric H+/K+ ATPase at 100 uM; assay type: tissue-based; conditions: Stomach
Canis familiaris [10] = assay: The compound was evaluated for the gastric antisecretory activity in the Heidenhain pouch dog for a dose of 1 umol/kg on intravenous administration; assay type: functional; conditions: Canis lupus familiaris, Stomach; procedure, shortened: as §2
Canis familiaris [11] = assay: The compound was evaluated for the gastric antisecretory activity in the Heidenhain pouch dog for a dose of 4 umol/kg on intravenous administration; assay type: functional; conditions: Canis lupus familiaris, Stomach; procedure, shortened: as §2
[12] = molecular target: Potassium-transporting ATPase (Rattus norvegicus, UniProt P09626+P18598); assay: The compound was evaluated for the inhibition of gastric (H(+)/K(+))-ATPase; Compound was insoluble; assay type: protein-complex assay, Stomach; procedure, shortened: as §1
Sequence of Potassium-transporting ATPase (Rattus norvegicus, UniProt P09626+P18598) (P09626 whole entry): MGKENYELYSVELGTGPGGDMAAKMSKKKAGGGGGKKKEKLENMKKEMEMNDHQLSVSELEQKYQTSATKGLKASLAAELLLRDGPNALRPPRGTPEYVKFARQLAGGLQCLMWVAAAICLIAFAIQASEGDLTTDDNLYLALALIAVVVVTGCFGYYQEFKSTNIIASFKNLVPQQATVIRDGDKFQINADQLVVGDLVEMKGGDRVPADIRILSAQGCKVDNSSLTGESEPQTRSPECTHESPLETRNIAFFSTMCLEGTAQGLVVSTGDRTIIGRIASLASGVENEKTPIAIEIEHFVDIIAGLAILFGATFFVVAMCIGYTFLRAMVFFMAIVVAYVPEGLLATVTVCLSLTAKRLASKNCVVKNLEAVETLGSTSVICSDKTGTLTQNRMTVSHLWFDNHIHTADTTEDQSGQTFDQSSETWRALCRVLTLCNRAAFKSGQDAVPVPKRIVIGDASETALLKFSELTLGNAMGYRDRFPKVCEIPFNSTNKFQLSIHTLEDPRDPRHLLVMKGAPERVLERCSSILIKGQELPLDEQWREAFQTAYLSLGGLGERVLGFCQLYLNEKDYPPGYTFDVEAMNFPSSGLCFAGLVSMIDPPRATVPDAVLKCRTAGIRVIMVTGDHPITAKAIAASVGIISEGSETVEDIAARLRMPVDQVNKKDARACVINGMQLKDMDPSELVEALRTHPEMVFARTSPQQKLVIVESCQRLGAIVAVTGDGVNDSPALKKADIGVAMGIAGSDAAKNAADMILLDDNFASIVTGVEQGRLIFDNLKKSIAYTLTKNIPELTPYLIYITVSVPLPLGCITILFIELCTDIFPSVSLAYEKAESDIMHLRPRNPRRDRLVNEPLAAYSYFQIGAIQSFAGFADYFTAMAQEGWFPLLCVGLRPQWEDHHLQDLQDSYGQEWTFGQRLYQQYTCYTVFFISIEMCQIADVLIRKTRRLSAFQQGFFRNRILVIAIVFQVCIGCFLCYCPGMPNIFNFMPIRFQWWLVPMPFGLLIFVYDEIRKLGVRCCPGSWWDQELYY
Sequence of Potassium-transporting ATPase (Rattus norvegicus, UniProt P09626+P18598) (P18598 whole entry): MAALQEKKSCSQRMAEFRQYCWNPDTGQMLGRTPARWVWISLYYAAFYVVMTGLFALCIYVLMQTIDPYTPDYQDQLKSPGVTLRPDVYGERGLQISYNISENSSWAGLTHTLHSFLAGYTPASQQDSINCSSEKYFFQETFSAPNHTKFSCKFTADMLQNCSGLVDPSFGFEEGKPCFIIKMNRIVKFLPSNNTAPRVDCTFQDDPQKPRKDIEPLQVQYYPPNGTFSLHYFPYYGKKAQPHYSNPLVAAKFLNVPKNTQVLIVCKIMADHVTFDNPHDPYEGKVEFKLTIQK

[13] = molecular target: T2, Potassium-transporting ATPase (Rattus norvegicus); assay: The compound was evaluated for the inhibition of gastric (H(+)/K(+))-ATPase at 100 uM; assay type: protein-complex assay; conditions: Stomach
[14] = molecular target: T2, Potassium-transporting ATPase (Rattus norvegicus); assay: The compound was evaluated for the inhibition of gastric (H(+)/K(+))-ATPase at 30 uM; conditions: Stomach

T1 sequence (P09626 whole entry): as the sequence (P09626 whole entry) above
T1 sequence (P18598 whole entry, further chain): as the sequence (P18598 whole entry) above

Row | Compound | IC50 [1] [µM] | Inhibition (Rattus norvegicus [2]) [%] | also measured
1 | Cc1ccccc1-n1ccc2c(NCCCO)nc3c(C)cccc3c21 | 0.41 | 30 | –
2 | COc1ccccc1N1CCc2c(Cl)nc3c(OC)cccc3c21 | – | – | IC50 [3]: 10.7 µM; inhibition in vivo at 10 µmol/kg (Rattus norvegicus [4]): 19%
3 | COc1ccccc1N1CCc2c1c1cccc(OC)c1[nH]c2=O | 33.4 | – | –
4 | Cc1ccccc1-n1ccc2c(NCCCCO)nc3c(C)cccc3c21 | 0.22 | 47 | –
5 | COc1ccccc1N1CCc2c(N)nc3c(OC)cccc3c21 | 0.44 | 20 | –
6 | COc1cccc2c3c(c(NCCO)nc12)CCN3c1ccccc1C | 0.28 | 67 | –
7 | Cc1ccccc1N1CCc2c1nc1c(C)cccc1c2Nc1ccccc1 | 1.1 | 0 | –
8 | CNc1nc2c(OC)cccc2c2c1CCN2c1ccccc1C | 0.25 | 49 | –
9 | Cc1ccccc1N1CCc2c(CO)nc3ccccc3c21 | 1.23 | 33 | –
10 | Cc1ccccc1N1CCc2c(Cl)nc3c(C)cccc3c21 | – | – | inhibition [8]: 25%; inhibition in vivo at 10 µmol/kg (Rattus norvegicus [4]): 15%
11 | COc1cccc2c1nc(C)c1ccn(-c3ccccc3C)c12 | 0.64 | 48 | ED50 (Rattus norvegicus [7]): 7.08 µmol/kg
12 | Cc1ccccc1N1CCc2cnc3c(C)cccc3c21 | 0.98 | 47 | ED50 (Rattus norvegicus [7]): 16.2 µmol/kg
13 | CNc1nc2c(C)cccc2c2c1ccn2-c1ccccc1C | 0.29 | 61 | –
14 | Cc1ccccc1-n1ccc2c(Cl)nc3c(C)cccc3c21 | – | – | inhibition [9]: 30%; inhibition [8]: 2%
15 | COc1cccc2c3c(c(C(=O)Nc4ccccc4C)nc12)CCN3c1ccccc1C | – | – | IC50 [12]: Insoluble
16 | CCOC(=O)c1cc(Nc2ccccc2C)c2cccc(OC)c2n1 | 0.85 | – | ED50 (Rattus norvegicus [7]): 8.2 µmol/kg
17 | CNc1nc2c(C)cccc2c2c1CCN2c1ccc(OC)cc1C | 0.28 | 67 | –
18 | Cc1ccccc1N1CCc2c1nc1c(C)cccc1c2Cl | – | – | inhibition [13]: 8%
19 | COc1ccccc1N1CCc2cnc3c(OC)cccc3c21 | 1.29 | 31 | –
20 | Cc1ccccc1-n1ccc2c(NCCO)nc3c(C)cccc3c21 | 0.17 | 48 | –
21 | CSc1nc2c(C)cccc2c2c1CCN2c1ccccc1C | – | – | inhibition (Rattus norvegicus [5]): Too insoluble; inhibition [14]: 0%
22 | COc1nc2c(C)cccc2c2c1CCN2c1ccccc1C | – | – | inhibition (Rattus norvegicus [5]): Too insoluble; inhibition [14]: 0%
23 | COc1ccccc1N1CCc2c(O)nc3c(OC)cccc3c21 | – | – | inhibition (Rattus norvegicus [5]): Too insoluble

The next lines start with results.

Row | IC50 [1] [µM] | Compound | Inhibition (Rattus norvegicus [2]) [%] | also measured
24 | 4.97 | CNC(=O)Nc1nc2c(C)cccc2c2c1CCN2c1ccccc1C | – | inhibition (Rattus norvegicus [5]): Too insoluble
25 | 0.22 | Cc1ccccc1N1CCc2c(N)nc3c(C)cccc3c21 | 63 | inhibition in vivo at 1 µmol/kg (Canis familiaris [6]): 53%; ED50 (Rattus norvegicus [7]): 4.3 µmol/kg
26 | 1.03 | Cc1ccccc1N1CCc2c(N(C)C)nc3c(C)cccc3c21 | 56 | ED50 (Rattus norvegicus [7]): 7.2 µmol/kg
27 | 1.99 | Cc1ccccc1N1CCc2c(NC(N)=O)nc3c(C)cccc3c21 | – | inhibition (Rattus norvegicus [5]): Too insoluble
28 | 0.18 | CNc1nc2c(C)cccc2c2c1CCN2c1ccccc1C | 72 | inhibition in vivo at 1 µmol/kg (Canis familiaris [10]): 67%; inhibition in vivo at 4 µmol/kg (Canis familiaris [11]): 95%; ED50 (Rattus norvegicus [7]): 2.8 µmol/kg
